# pIC50: −log10 of the molar value.
# Assays:
# Escherichia coli = test: Antibacterial activity against Escherichia coli MC4100 by CLSI method; assay type: functional
# [1] = Inhibition of bocillin FL binding to Escherichia coli MC4100 penicillin-binding protein 6
# Summary of the method: (§1)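 Isolated E. coli MC4100 PBPs were competed with 10 drug concentrations from 0.016 μg/ml to 8 μg/ml, then labeled with Bocillin FL. Fluorescent PBP bands were imaged. IC50 is the concentration giving 50% inhibition of Bocillin FL binding to each PBP relative to a no-drug control.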
# [2] = Inhibition of bocillin FL binding to Escherichia coli MC4100 penicillin-binding protein 5; summary of the method: as §1
# [3] = Inhibition of bocillin FL binding to Escherichia coli MC4100 penicillin-binding protein 4; summary of the method: as §1
# [4] = Inhibition of bocillin FL binding to Escherichia coli MC4100 penicillin-binding protein 3; summary of the method: as §1
# [5] = biological target: T1, Cell shape peptidoglycan synthetase penicillin-binding protein 2 (Escherichia coli, UniProt Q2TL65); test: Inhibition of bocillin FL binding to Escherichia coli MC4100 penicillin-binding protein 2
# T1 sequence (Q2TL65 whole entry): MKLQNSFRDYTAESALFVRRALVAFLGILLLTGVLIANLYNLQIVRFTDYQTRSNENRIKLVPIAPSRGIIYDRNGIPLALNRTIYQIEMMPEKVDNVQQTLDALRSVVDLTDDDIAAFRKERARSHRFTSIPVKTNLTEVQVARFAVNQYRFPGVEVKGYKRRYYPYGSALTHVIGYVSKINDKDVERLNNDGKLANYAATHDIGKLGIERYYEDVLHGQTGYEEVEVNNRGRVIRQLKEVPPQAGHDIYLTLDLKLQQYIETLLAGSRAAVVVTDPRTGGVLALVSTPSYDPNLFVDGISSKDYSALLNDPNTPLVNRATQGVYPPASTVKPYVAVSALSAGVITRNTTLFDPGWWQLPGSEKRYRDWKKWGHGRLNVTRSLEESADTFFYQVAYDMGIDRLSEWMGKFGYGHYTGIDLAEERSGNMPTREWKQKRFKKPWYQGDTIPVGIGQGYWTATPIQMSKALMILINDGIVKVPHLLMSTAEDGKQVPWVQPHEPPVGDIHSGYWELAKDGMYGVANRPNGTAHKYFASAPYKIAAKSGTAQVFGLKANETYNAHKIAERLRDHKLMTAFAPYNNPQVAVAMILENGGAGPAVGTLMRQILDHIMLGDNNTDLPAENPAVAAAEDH
# Summary of the method: (§2)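 Isolated E. coli MC4100 PBPs; competition with drug at 10 concentrations, 0.016 μg/ml to 8 μg/ml, then Bocillin FL labeling. Gel bands visualized by imaging. IC50 is the concentration giving 50% inhibition of Bocillin FL binding relative to a no-drug control.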
# [6] = Inhibition of bocillin FL binding to Escherichia coli MC4100 penicillin-binding protein 1b; summary of the method: as §1
# [7] = Inhibition of bocillin FL binding to Escherichia coli MC4100 penicillin-binding protein 1a; summary of the method: as §2
# [8] = biological target: T2, Penicillin-binding protein 2 (Staphylococcus aureus, UniProt Q53729); test: Inhibition of bocillin FL binding to methicillin-susceptible Staphylococcus aureus ATCC 29213 penicillin-binding protein 2
# T2 sequence (Q53729 whole entry): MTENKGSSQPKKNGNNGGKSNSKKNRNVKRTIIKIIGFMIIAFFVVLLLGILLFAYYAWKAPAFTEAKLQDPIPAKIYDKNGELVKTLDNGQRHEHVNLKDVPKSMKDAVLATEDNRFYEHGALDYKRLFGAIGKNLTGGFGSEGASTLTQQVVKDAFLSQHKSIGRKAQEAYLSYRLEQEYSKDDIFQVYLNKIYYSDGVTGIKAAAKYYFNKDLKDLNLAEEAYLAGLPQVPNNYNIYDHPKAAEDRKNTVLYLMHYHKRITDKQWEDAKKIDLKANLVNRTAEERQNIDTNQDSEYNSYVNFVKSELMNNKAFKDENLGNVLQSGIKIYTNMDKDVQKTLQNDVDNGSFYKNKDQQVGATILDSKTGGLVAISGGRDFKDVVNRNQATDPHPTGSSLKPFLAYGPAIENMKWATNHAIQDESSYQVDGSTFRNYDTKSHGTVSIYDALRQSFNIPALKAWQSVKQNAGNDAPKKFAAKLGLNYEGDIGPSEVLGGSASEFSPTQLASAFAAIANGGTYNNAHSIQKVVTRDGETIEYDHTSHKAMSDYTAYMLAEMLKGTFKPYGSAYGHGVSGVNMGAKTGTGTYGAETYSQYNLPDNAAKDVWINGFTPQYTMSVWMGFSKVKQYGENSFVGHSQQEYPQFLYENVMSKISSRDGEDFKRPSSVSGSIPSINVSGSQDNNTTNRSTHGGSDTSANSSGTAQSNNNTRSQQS
# Summary of the method: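 Isolated S. aureus ATCC 29213 PBPs exposed to drug over 0.001 μg/ml to 50 μg/ml, followed by Bocillin FL labeling and fluorescence imaging. IC50 is 50% inhibition of Bocillin FL binding relative to no-drug control.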
# MecA = biological target: T3, MecA (Staphylococcus aureus, UniProt Q7DHH4); test: Inhibition of bocillin FL binding to methicillin-resistant Staphylococcus aureus OC 3726 penicillin-binding protein 2a
# T3 sequence (Q7DHH4 whole entry): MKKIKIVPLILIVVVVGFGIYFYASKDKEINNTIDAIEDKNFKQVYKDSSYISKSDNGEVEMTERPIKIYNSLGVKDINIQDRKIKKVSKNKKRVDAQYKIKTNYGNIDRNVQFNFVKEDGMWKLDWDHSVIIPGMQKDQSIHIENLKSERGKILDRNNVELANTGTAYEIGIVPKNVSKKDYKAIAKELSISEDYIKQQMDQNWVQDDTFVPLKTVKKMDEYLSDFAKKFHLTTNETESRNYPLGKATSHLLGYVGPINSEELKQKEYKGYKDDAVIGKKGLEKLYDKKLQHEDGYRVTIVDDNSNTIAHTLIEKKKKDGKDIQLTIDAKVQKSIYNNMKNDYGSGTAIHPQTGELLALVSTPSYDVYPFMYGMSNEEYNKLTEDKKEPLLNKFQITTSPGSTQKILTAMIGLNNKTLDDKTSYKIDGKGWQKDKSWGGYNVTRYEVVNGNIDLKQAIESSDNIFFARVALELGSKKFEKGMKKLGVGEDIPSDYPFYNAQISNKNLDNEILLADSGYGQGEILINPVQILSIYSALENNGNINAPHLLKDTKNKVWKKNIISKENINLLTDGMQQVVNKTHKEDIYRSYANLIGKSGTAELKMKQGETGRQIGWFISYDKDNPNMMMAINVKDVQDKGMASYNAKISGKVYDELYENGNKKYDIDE
# Summary of the method: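 OC 3726 membranes were first preincubated with 1 mg/ml clavulanic acid to saturate all PBPs except PBP2a. Drug was then added (0.16 μg/ml to 50 μg/ml), followed by Bocillin FL labeling and fluorescence imaging. IC50 is 50% inhibition of PBP2a labeling compared with the no-drug (0 μg/ml) sample.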
# Staphylococcus aureus = test: Antibacterial activity against methicillin-resistant Staphylococcus aureus OC 3726 by CLSI method; assay type: functional
SMILES,MIC (Escherichia coli),IC50 [1],IC50 [2],IC50 [3],IC50 [4],pIC50 [5],IC50 [6],IC50 [7],pIC50 [8],pIC50 (MecA),MIC (Staphylococcus aureus)
CO/N=C(\C(=O)N[C@@H]1C(=O)N2C(C(=O)O)=C(CSc3nc(=O)c(O)nn3C)CS[C@H]12)c1csc(N)n1 (stereo in doubt) [CEFTRIAXONE],0.06 µg/mL,> 8 µg/mL,6 µg/mL,0.4 µg/mL,< 0.01 µg/mL,6.44,0.5 µg/mL,0.2 µg/mL,6.74,< 4.05,> 64 µg/mL
CC(C)(O/N=C(\C(=O)N[C@@H]1C(=O)N2C(C(=O)[O-])=C(C[n+]3ccccc3)CS[C@H]12)c1csc(N)n1)C(=O)O [CEFTAZIDIME],0.12 µg/mL,> 4 µg/mL,> 4 µg/mL,> 4 µg/mL,0.07 µg/mL,5.14,1.1 µg/mL,1.1 µg/mL,,< 4.04,> 128 µg/mL
Nc1nc(/C(=N/O)C(=O)N[C@@H]2C(=O)N3C(C(=O)O)=C(/C=C4\CCN([C@@H]5CCNC5)C4=O)CS[C@H]23)ns1 [CEFTOBIPROLE],0.03 µg/mL,3 µg/mL,> 8 µg/mL,0.5 µg/mL,0.2 µg/mL,6.43,8 µg/mL,0.3 µg/mL,6.03,5.77,2 µg/mL

# — ChEMBL document CHEMBL1157359, “Binding of ceftobiprole and comparators to the penicillin-binding proteins of Escherichia coli, Pseudomonas aeruginosa, Staphylococcus aureus, and Streptococcus pneumoniae” (Antimicrob Agents Chemother, 2007)
